Test [1] is described as follows: inhibitors of TNFa-induced NFkB p65 translocation, primary screen, imaging, HUVEC, MLSMR starter and 10KST1 sets (AID 438;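 active means inhibition above 20% together with a positive visual image hit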;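 further: compound added about 3h40 before a 20 min TNFalpha stimulation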;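 on inhibition: signal is the nuclear over cytoplasmic p65 intensity ratio per well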). As to conditions: HUVEC TNFa-induced p65 nuclear translocation; cell count: measured here: nuclei count (cytotoxicity indicator), at 2.08 µM; inhibition: at 2 µM, stronger effect = higher value, 0% TNFa-plus-vehicle, 100% no-TNFa wells.
Test [2] is described as follows: inhibitors of E-selectin induction by TNFa, primary screen, imaging, HUVEC, immunofluorescence, MLSMR starter and 10KST1 sets (AID 487).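 On inhibition: signal is fraction of cell area covered by stained E-selectin grains.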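 On nuclei count: 100% = median nuclei count of all wells on the same plate.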 As to conditions: HUVEC TNFalpha-induced E-selectin immunofluorescence imaging, at 2 µM; inhibition: stronger effect = higher value; nuclei count: measured here: cell number, toxicity.
Test [3] is described as follows: DUSP6 inhibitors restoring Erk phosphorylation by chemical complementation, primary imaging in DUSP6-transfected HeLa (AID 609;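 active means compounds giving at least 50% inhibition in the cell-based MKP-3 phosphatase rescue imaging test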;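 on inhibition: phospho-Erk level distribution per well compared with pooled transfected vehicle control wells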). The settings on record: HeLa MKP-3 transfected, phospho-Erk imaging KS statistic, at 10 µM, cells stimulated with TPA for 15 min.
Test [4] addresses Dual specificity protein phosphatase 6 (Homo sapiens) (UniProt Q16828). Described as above. As to conditions: HeLa MKP-3 transfected, phospho-Erk imaging KS statistic; at 10 µM; stronger effect = higher value; cells stimulated with TPA for 15 min.
In test [5] the target is Voltage-gated potassium channel subunit beta-2 (Rattus norvegicus) (UniProt P62483). As to the kind of experiment: KvBeta enzyme negative modulators, primary screen, biochemical, NADPH fluorescence (AID 622;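 active means fluorescence slope higher than the sample average by over 3 SD, cut at about -0.22 in these data, passing the limit was not always enough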;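 further: slope of raw intensity against log time taken from 70 to 1610 s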). The settings on record: recombinant KvBeta, 4-cyanobenzaldehyde reduction, at 10 µM, stronger effect = higher value.
For test [6] the target is unchanged. As to the kind of experiment: KvBeta positive modulators, primary screen, biochemical, NADPH fluorescence (AID 623;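 active means NADPH fluorescence slope more negative than the mean of all samples by about 3 SD, 99.7% confidence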;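 further: fluorescence intensity change per second fitted from 20 to 320 s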). The settings on record: Recombinant KvBeta, NADPH fluorescence decrease slope, 10 min; at 10 µM; stronger effect = lower value.
The target of test [7] is Muscarinic acetylcholine receptor M4 (Homo sapiens) (UniProt P08173). As to the kind of experiment: compounds altering M4/GIRK thallium flux, either direction, primary screen, M4 allosteric agonist project, cell-based, HEK293 M4/GIRK, BTC-AM (AID 625;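 active means fluorescence slope after compound addition differing from the mean of all tested samples at 99.7% confidence, mostly higher but some lower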;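 further: thallium influx through GIRK channels coupled to M4 in HEK293 cells with BTC-AM dye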). As to conditions: at 10 µM, actives lie on both sides. Summed up: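 Material: M4/GIRK1/GIRK2 stable HEK293 cell line. Medium: pH 7.3 thallium assay buffer. Dosing: single compound concentration, 10 µM final. Schedule: 1 h dye loading, 2 min kinetic read. Measured by: kinetic fluorescence with BTC-AM dye. Read-out: post-addition slope, 15–24 s, of baseline-normalized fluorescence. Benchmarks: carbachol and DMSO controls.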

A short description of test [8]: inhibitors of larval lipid processing in zebrafish, primary screen, whole organism, PED6 fluorescence, gall bladder and intestine (AID 686;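 active means a full or partial loss of lipid-probe fluorescence in the fish gall bladder, intestine or both, judged by eye; inactive means no fluorescence loss, or compound toxic to the fish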;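 further: larvae 5 to 7 days old with five fish per well; signal comes from phospholipase A2 cleavage of quenched PED6 carried via bile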). The settings on record: Zebrafish larvae PED6 lipid processing, fluorescence scoring; screened at 20 µM (by protocol). Summed up: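 System: live zebrafish larvae aged 5-7 days, whole organism; measure: graded gall bladder and intestinal fluorescence inhibition per well; incubation: overnight exposure; reagent: ingested quenched lipid PED6 at 100 nM; signal: By-eye fluorescence microscopy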

A short description of test [9]: inhibitors of Chlamydomonas gravitaxis, primary screen, whole organism, Chlamydomonas reinhardtii, WT vs cilia-less mutant, absorbance, 96-well (AID 463189;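 active means inhibition at or above 50% relative to wild type and mutant plate controls; inactive means inhibition below 50%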;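 further: 0% = wild type cc124 cells in DMSO and 100% = ciliumless bld1 mutant cells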). As to conditions: OD600 absorbance, 2 days, at 10 µM, stronger effect = higher value.
The mark [10] stands for this setting: measured here: cell density z-score.
Where [11] appears, read: measured here: nuclear c-Myc green intensity z-score.
The mark [12] stands for this setting: measured here: nuclear pErk red intensity z-score, stronger effect = higher value.

SMILES strings stand for the structures. Calls of active or inactive are those of the source.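 How the source made its calls, unless noted: active means visually confirmed hit in the image check and inhibition above 20%; inconclusive means visually confirmed hit but inhibition not above 20%; inactive means no visual hit in the image check.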

Chain of Muscarinic acetylcholine receptor M4 (Homo sapiens) (P08173 whole entry, looked up): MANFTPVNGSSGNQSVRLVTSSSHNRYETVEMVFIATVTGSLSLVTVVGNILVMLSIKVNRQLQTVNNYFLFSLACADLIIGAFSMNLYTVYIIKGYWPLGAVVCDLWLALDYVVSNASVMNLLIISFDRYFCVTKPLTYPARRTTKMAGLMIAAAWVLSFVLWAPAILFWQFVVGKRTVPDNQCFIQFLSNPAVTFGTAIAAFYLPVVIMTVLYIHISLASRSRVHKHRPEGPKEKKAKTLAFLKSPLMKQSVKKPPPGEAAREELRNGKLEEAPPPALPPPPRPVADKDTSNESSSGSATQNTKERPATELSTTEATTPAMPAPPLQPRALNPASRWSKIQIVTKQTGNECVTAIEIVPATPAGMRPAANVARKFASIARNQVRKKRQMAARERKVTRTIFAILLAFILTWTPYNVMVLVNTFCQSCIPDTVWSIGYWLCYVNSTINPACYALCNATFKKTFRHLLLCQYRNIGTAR
Chain of Dual specificity protein phosphatase 6 (Homo sapiens) (Q16828 whole entry, looked up): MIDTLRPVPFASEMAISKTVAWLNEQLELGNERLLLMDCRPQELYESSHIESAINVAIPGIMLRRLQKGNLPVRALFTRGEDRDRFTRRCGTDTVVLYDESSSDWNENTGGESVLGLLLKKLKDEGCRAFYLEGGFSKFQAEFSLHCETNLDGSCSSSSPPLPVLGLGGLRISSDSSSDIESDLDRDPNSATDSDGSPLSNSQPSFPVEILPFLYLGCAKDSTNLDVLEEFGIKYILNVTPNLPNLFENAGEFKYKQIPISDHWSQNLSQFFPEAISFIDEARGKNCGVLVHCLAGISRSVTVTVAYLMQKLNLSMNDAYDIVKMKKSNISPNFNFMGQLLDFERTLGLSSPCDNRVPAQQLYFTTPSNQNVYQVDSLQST
Chain of Voltage-gated potassium channel subunit beta-2 (Rattus norvegicus) (P62483 whole entry, looked up): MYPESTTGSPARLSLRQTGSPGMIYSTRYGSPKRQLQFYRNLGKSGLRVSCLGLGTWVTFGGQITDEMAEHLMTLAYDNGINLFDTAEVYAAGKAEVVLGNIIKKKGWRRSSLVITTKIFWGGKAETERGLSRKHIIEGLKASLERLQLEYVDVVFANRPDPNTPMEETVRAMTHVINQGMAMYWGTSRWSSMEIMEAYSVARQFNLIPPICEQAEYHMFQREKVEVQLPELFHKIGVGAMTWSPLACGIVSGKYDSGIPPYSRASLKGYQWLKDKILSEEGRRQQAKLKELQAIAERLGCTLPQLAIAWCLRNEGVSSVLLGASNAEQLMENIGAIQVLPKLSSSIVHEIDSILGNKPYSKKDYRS

Take `COCCCNC(=O)c1c(N)n(/N=C/c2ccccn2)c2nc3ccccc3nc12`: the cell count in [1] came out at 736. For the same molecule, the inhibition in [1] was 7.3% (inactive); in test [2], 5.4% (inactive); in [4] it was -1.12% (inactive); in test [9], 82.5% (active). Moreover, the nuclei count in [2] was 148%. The figures for the z-score in test [3] (setting [10]), in test [3] (setting [11]) and in test [3] (setting [12]) were 0.26, 1.28 and 1.17, respectively. The figures for the fluorescence slope in [5] and in test [7] were -0.424 (inactive) and 0.00553 (inactive), respectively. The NADPH fluorescence slope in test [6] was -5.6e-05 (inactive). Moreover, the outcome in test [8] was inactive.
For the molecule `COc1ccc(-n2ncc3c(NCCCn4ccnc4)ncnc32)cc1`, the cell count in [1] came to 614. Moreover, the inhibition in test [1] was -4% (inactive); in test [2] it was 0.9% (inactive); in [4], 3.42% (inactive); in test [9] it was 1.19% (inactive). In test [2], this molecule yielded a nuclei count of 170%. For the same molecule, the z-score was -0.682 in test [3] (setting [10]), 1.35 in [3] (setting [11]) and -0.266 in [3] (setting [12]). Further, the fluorescence slope is -0.394 (inactive) in test [5] and 0.00474 (inactive) in [7]. Also, in test [6], the NADPH fluorescence slope is -5.9e-06 (inactive). The molecule was classed as inactive in [8].
As to `CCC(=O)NC1(C(F)(F)F)C(=O)Nc2c1c(=O)[nH]c(=O)n2Cc1ccco1` (stereo unspecified), in [1], the cell count was found to be 652. The inhibition in test [1] was -2.8% (inactive); in test [2], -96.3% (inactive); in test [4], 1.04% (inactive); in test [9], 9.21% (inactive). Moreover, the nuclei count in test [2] was determined as 167%. The z-score in [3] (setting [10]) is -1.08; in [3] (setting [11]), 0.161; in test [3] (setting [12]) it was 0.694. Also, the fluorescence slope in test [5] was -0.497 (inactive); in test [7] it was 0.00505 (inactive). For the same molecule, in test [6], the NADPH fluorescence slope is -8.6e-05 (inactive). In addition, the outcome in test [8] was inactive.
For `O=S(=O)(c1cccc(-c2csc(-c3ccccc3)n2)c1)N1CCOCC1`, in [1], the cell count turned out to be 681. Also, the inhibition was -6% (inactive) in [1], 21.6% (inactive) in test [2], -2.29% (inactive) in test [4] and 25.2% (inactive) in test [9]. This molecule also showed a nuclei count in test [2] of 172%. Besides, the z-score in [3] (setting [10]) was -0.667; in test [3] (setting [11]), -0.235; in [3] (setting [12]) it was -0.477. The fluorescence slope was -0.452 (inactive) in [5] and 0.00515 (inactive) in test [7]. Moreover, in test [6], the NADPH fluorescence slope is -5.8e-05 (inactive). For the same molecule, the outcome in [8] was inactive.
For the molecule `CC(C)Sc1nnc2n(CCc3ccccc3)c(=O)c3c4c(sc3n12)COC(C)(C)C4`, in test [1], the cell count came out at 532. The inhibition is -8% (inactive) in [1], -61.3% (inactive) in [2], 7.93% (inactive) in test [4] and 19% (inactive) in [9]. The molecule also came in with a nuclei count in test [2] of 139%. Further, the z-score in [3] (setting [10]) is 0.633; in [3] (setting [11]), -0.0361; in test [3] (setting [12]), -0.58. Moreover, the fluorescence slope was -0.435 (inactive) in test [5] and 0.00702 (inactive) in [7]. In addition, in test [6], the NADPH fluorescence slope is -2.4e-05 (inactive). For the same molecule, the call in [8] was inactive.
On to `CC(C)(C)NC(=O)/C=N/O`, for which the cell count in test [1] came out at 637. Further, the inhibition was -13.4% (inactive) in test [1], -71.6% (inactive) in test [2], 1.63% (inactive) in test [4] and 25.5% (inactive) in test [9]. For the same molecule, the nuclei count in [2] is 166%. The z-score in test [3] (setting [10]) is -0.0727; in [3] (setting [11]) it was -0.26; in test [3] (setting [12]) it was 0.222. The fluorescence slope in test [5] is -0.466 (inactive); in [7], 0.00655 (inactive). Besides, the NADPH fluorescence slope in test [6] was -3.8e-05 (inactive). The molecule was called inactive in test [8].
In the case of `CSc1nc(C)c2c(c1C#N)CCCC2`, in test [1], the cell count came out at 507. Also, the inhibition in test [1] is -9.7% (inactive); in test [2], -266% (inactive); in [4] it was 1.04% (inactive); in test [9], 10.6% (inactive). For the same molecule, in [2], the nuclei count was 148%. Moreover, the z-score is -0.174 in [3] (setting [10]), -0.19 in test [3] (setting [11]) and -1.41 in test [3] (setting [12]). In addition, the values for the fluorescence slope in [5] and in test [7] were -0.455 (inactive) and 0.00451 (inactive), respectively. Besides, in test [6], the NADPH fluorescence slope was -3.8e-05 (inactive). Also, the molecule was classed as inactive in [8].

Broadly, the inhibition is the change of the read-out against control, counted positive when it falls.

For the origin of these results see PubChem BioAssay.
